Laboratory results as given in PMC6912599 (European journal of medicinal chemistry, 2018).
Like-named read-outs stand apart in the source and are kept apart here.

Experiments:
tadpoles [1] = conditions: read-out: published anesthetic EC50s; tadpole LoRR; cited from earlier work
tadpoles [2] = experiment: Loss of righting reflexes; format: in vivo, tadpole
α1β3 GABAAR [3] = target: T1, α1β3 GABAAR (Homo sapiens, UniProt P14867+P28472); experiment: Voltage clamp electrophysiology of α1β3 GABAAR expressed in Xenopus oocytes; format: cell-based
T1 sequence (P14867 28-456): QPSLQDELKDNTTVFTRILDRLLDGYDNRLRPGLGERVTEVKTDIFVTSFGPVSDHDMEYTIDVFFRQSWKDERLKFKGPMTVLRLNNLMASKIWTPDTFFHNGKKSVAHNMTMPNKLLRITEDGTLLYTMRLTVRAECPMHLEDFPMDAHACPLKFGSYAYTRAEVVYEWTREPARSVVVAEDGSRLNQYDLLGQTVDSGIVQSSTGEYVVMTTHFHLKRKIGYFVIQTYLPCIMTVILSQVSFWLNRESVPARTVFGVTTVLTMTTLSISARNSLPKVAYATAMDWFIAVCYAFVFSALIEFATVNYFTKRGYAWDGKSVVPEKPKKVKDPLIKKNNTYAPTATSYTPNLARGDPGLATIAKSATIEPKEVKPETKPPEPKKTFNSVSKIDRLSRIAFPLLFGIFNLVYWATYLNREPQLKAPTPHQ
T1 sequence (P28472 26-473): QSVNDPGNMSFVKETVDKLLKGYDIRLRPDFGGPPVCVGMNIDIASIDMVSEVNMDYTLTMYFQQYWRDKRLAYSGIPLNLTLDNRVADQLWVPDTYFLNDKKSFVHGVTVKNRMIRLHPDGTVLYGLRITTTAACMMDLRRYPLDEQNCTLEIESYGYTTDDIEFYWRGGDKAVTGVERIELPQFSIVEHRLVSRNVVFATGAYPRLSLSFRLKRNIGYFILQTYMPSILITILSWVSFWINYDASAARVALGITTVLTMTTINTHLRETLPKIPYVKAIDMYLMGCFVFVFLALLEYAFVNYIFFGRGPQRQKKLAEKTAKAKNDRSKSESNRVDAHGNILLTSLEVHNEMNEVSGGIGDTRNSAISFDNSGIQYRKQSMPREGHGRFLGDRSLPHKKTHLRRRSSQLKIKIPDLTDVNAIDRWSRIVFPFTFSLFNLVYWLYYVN

α1β3γ2L GABAAR [4] = target: T2, α1β3γ2L GABAAR (Homo sapiens, UniProt P14867+P28472); experiment: Modulation of 2 nM [3H]muscimol binding to α1β3γ2L GABAAR
Target sequence in this assay (P18507 40-475, one chain of several, further chain): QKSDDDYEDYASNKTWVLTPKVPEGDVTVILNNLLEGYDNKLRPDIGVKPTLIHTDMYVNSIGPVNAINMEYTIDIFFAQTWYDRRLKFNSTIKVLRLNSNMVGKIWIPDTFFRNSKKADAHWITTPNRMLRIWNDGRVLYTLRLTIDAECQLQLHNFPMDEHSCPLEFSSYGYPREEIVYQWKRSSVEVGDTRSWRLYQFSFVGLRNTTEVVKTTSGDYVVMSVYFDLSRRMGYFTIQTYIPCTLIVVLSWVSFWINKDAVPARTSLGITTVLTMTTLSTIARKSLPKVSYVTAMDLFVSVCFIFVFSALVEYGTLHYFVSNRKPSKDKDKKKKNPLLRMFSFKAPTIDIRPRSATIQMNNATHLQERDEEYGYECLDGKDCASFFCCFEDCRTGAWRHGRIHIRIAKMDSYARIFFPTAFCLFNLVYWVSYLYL

α1L264Tβ3γ2L receptors = α1L264Tβ3γ2L receptors (Homo sapiens, UniProt P14867+P28472, L291T); experiment: Direct activation of spontaneously gating α1L264Tβ3γ2L receptors in oocytes; format: cell-based
Chain of α1L264Tβ3γ2L receptors (P18507 40-475, one chain of several): as the sequence (P18507 40-475, one chain of several, further chain) above
Chain of α1L264Tβ3γ2L receptors (P14867 28-456 L291T, one chain of several): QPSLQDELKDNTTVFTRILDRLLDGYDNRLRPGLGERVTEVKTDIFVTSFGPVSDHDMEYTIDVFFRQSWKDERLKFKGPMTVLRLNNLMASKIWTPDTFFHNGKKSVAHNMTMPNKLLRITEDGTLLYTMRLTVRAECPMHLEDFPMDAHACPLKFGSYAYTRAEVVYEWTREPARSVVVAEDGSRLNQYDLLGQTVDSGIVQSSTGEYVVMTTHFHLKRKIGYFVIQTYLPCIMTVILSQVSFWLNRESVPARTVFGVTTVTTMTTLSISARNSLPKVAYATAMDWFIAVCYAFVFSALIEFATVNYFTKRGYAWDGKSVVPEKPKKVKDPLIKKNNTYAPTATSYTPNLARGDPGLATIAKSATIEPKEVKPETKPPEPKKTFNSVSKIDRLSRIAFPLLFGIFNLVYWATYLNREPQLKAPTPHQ

α1Q242Wβ3γ2L receptors = α1Q242Wβ3γ2L receptors (Homo sapiens, UniProt P14867+P28472, Q269W); experiment: Electrophysiology of steroid site mutant α1Q242Wβ3γ2L receptors in oocytes; format: cell-based; conditions: 10 μM steroid; EC5 GABA
Chain of α1Q242Wβ3γ2L receptors (P14867 28-456 Q269W, one chain of several): as the sequence (P14867 28-456 L291T, one chain of several) above, with Q242W, T264L counted along it
Chain of α1Q242Wβ3γ2L receptors (P18507 40-475 partner, one chain of several): as the sequence (P18507 40-475, one chain of several, further chain) above
Method in brief: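 Female Xenopus laevis stage V oocytes were injected with up to 10 ng of α1Q242W, β3 and γ2L mRNA (1:1:3) and held ≥24 h. Two-electrode voltage clamp was run at −50 mV and 20–22°C, with ND96 (pH 7.4) superfusion at 2–3 mL/min.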

α1β3 GABAAR [5] = target: T1, α1β3 GABAAR; experiment: Modulation of 2 nM [3H]muscimol binding to α1β3 GABAAR
α1β3γ2L GABAAR [6] = target: T2, α1β3γ2L GABAAR; experiment: Voltage clamp electrophysiology of α1β3γ2L GABAAR expressed in Xenopus oocytes; format: cell-based; conditions: for enhancement of EC5 GABA-activated currents: 10 μM compound; for enhancement of EC5 GABA-activated currents / potentiation of EC5 GABA-activated chloride currents (up to): EC5 GABA (4 μM); for potentiation of EC5 GABA-activated chloride currents (up to): maximum concentration tested 100 μM
Target sequence in this assay (P18507 40-475 partner, one chain of several): as the sequence (P18507 40-475, one chain of several, further chain) above

α1β3 GABAAR [7] = target: T1, α1β3 GABAAR; experiment: Inhibition of [3H]21-pTFDBzox-AP photolabeling of purified α1β3 GABAAR; format: binding; conditions: for inhibition of photolabeling at high concentrations: same extent as 30 μM allopregnanolone
α1β3γ2 GABAAR = α1β3γ2 GABAAR (Homo sapiens, UniProt P14867+P28472); experiment: Inhibition of [3H]21-pTFDBzox-AP photolabeling of purified α1β3γ2 GABAAR; format: binding; conditions: 30 μM; 0.8 μM [3H]21-pTFDBzox-AP
Chain of α1β3γ2 GABAAR (P18507 40-475 partner, one chain of several): as the sequence (P18507 40-475, one chain of several, further chain) above

For `CC(=O)[C@H]1CC[C@H]2[C@@H]3CC[C@H]4C[C@H](O)CC[C@]4(C)[C@H]3C(=O)C[C@]12C` [alphaxalone, 5α-pregnan-3α-ol-11,20-dione, reference compound], which EC50 (tadpoles [1]) is on record?
The EC50 was 1000 to 2000 nM.

And the EC50 (tadpoles [2]; read-out: anesthetic EC50 (LoRR), alphaxalone alone, 60 minutes equilibration)?
The EC50 was 1400 ± 300 nM.

And the EC50 (tadpoles [2]; read-out: anesthetic EC50 of alphaxalone, in constant presence of […] 21-pTFDBzox-AP)?
The EC50 was 920 ± 300 nM.

Which “enhancement of EC10 GABA-activated currents” value (α1β3 GABAAR [3]; 10 μM compound, EC10 GABA (1 μM)) does the source give for “21-[4-(3-(Trifluoromethyl)-3H-diazirin-3-yl)benzoxy]allopregnanolone [21-pTFDBzox-AP]” here?
Its value is 2.1± 0.4 fold.

And the “fitted maximal enhancement ratio” value (α1β3 GABAAR [3]; EC10 GABA, Hill slope constrained to 1.7)?
Its value is 2.1 ± 0.4.

What about the “Hill coefficient nH of [3H]muscimol binding enhancement” value (shortened to “Hill coefficient nH”) (α1β3γ2L GABAAR [4]; detergent/lipid micelles) of the same molecule?
The value was 1.15 ± 0.36.

What about the “maximal enhancement of [3H]muscimol binding” value (α1β3γ2L GABAAR [4]; detergent/lipid micelles) of the same molecule?
The value was 135 ± 1%.

What about the “Hill coefficient nH” value (α1β3γ2L GABAAR [4]; membranes) of the same molecule?
Its value is 1.09 ± 0.22.

What about the “maximal enhancement of [3H]muscimol binding” value (α1β3γ2L GABAAR [4]; membranes) of the same molecule?
Its value is 199 ± 30%.

And the “current elicited as % of the maximal GABA response” value (α1L264Tβ3γ2L receptors; 2 μM, no GABA)?
The value was “approximately 21%”.

What about the “direct increase of inward current in the absence of GABA” value (α1L264Tβ3γ2L receptors; 2 μM, no GABA) of the same molecule?
The value was “about 50%”.

What about the “positive modulation in α1Q242W mutant receptors” value (α1Q242Wβ3γ2L receptors) of the same molecule?
Its value is “eliminated positive modulation”.

What about the “Hill coefficient nH” value (α1β3 GABAAR [5]; detergent/lipid micelles) of the same molecule?
The value was 1.45 ± 0.51.

What about the “maximal enhancement of [3H]muscimol binding” value (α1β3 GABAAR [5]; detergent/lipid micelles) of the same molecule?
Its value is 172 ± 6%.

And the “Hill coefficient nH” value (α1β3 GABAAR [5]; membranes)?
The value was 1.71 ± 0.10.

And the “maximal enhancement of [3H]muscimol binding” value (α1β3 GABAAR [5]; membranes)?
Its value is 271 ± 7%.

And the “effect on GABA EC50” value (α1β3γ2L GABAAR [6]; 5 μM)?
The value was “did not reduce the GABA EC50”.

What about the “enhancement of EC5 GABA-activated currents” value (α1β3γ2L GABAAR [6]) of the same molecule?
Its value is 2.6 ± 0.3 fold.

What about the “fitted maximal enhancement ratio” value (α1β3γ2L GABAAR [6]; EC5 GABA, Hill slope constrained to 1.7) of the same molecule?
The value was 2.6 ± 0.3.

What about the “antagonism of alphaxalone's anesthetic action” value (tadpoles [2]; 2.5 or 10 μM 21-pTFDBzox-AP) of the same molecule?
The value was “no significant antagonism”.

What about the “Loss of righting reflexes (LoRR)” value (tadpoles [2]; tadpoles exposed to 1, 2, 3 and 10 μM) of the same molecule?
The value was “No LoRR”.

For `C[C@]12CC[C@@H](O)C[C@@H]1CC[C@@H]1[C@@H]2CC[C@]2(C)[C@@H](C(=O)CO)CC[C@@H]12` [THDOC, 5α-pregnan-3α, 21-diol-20-one, reference compound], which “inhibition of photolabeling at high concentrations” value (α1β3 GABAAR [7]) is on record?
Its value is 60%.

And the “positive modulation in α1Q242W mutant receptors” value (α1Q242Wβ3γ2L receptors)?
The value was “eliminated positive modulation”.

What about the “enhancement of EC5 GABA-activated currents” value (α1β3γ2L GABAAR [6]) of the same molecule?
Its value is 16 ± 2.1 fold.

Which results are given for `CC(=O)[C@H]1CC[C@H]2[C@@H]3CC[C@H]4C[C@H](O)CC[C@]4(C)[C@H]3CC[C@]12C` [allopregnanolone, 5α-pregnan-3α-ol-20-one]?
reduction of β subunit photolabeling (α1β3 GABAAR [7]; 30 μM, 0.8 μM [3H]21-pTFDBzox-AP): 60%; reduction of β subunit photolabeling (α1β3γ2 GABAAR): 70%

Which inhibition of photolabeling (α1β3 GABAAR [7]; 60 μM) does the source give for `C=CC[C@@]1(c2cccc(C3(C(F)(F)F)N=N3)c2)C(=O)NC(=O)N(C)C1=O` [R-mTFD-MPAB] here?
The inhibition of photolabeling was “no inhibition”.

Which IC50 (α1β3 GABAAR [7]) does the source give for `CC(=O)[C@H]1CC[C@H]2[C@@H]3CC[C@@H]4C[C@H](O)CC[C@]4(C)[C@H]3CC[C@]12C` [pregnanolone, 5β-pregnan-3α-ol-20-one] here?
Its IC50 is 700 nM.

What about the “inhibition of photolabeling at high concentrations” value (α1β3 GABAAR [7]) of the same molecule?
Its value is 60%.

Which inhibition of photolabeling (α1β3 GABAAR [7]; 1 mM) does the source give for `CCOC(=O)c1cncn1[C@H](C)c1ccccc1` [etomidate] here?
Its inhibition of photolabeling is “no inhibition”.

For pregnenolone sulfate, which inhibition of photolabeling (α1β3 GABAAR [7]; 100 μM) is on record?
Its inhibition of photolabeling is “no inhibition”.

For `CC(=O)[C@H]1CC[C@H]2[C@@H]3CC4(N=N4)[C@H]4C[C@H](O)CC[C@]4(C)[C@H]3C(=O)C[C@]12C` [6-azi-OAP, 6-Azi-3α-hydroxy-5α-pregnane-11,20-dione], which “effect on GABA dose-response curves compared with α1β3γ2L” value (α1β3 GABAAR [3]; 15 μM, not shown) is on record?
Its value is “similar”.

What about the “Hill coefficient nH” value (α1β3γ2L GABAAR [4]; α1β3γ2 GABAARs) of the same molecule?
The value was 1.3 ± 0.15.

And the “efficacy of modulation of [3H]muscimol binding” value (α1β3γ2L GABAAR [4]; α1β3γ2 GABAARs)?
Its value is 330 ± 9%.

And the “decrease of GABA EC50” value (α1β3γ2L GABAAR [6]; 15 μM 6-azi-OAP)?
Its value is “approximately 3 fold”.

And the “potentiation of EC5 GABA-activated chloride currents (up to)” value (α1β3γ2L GABAAR [6])?
The value was 10.1 ± 0.67 fold.

For Picrotoxin [reference compound], which “outward currents as % of maximal GABA-induced inward currents” value (α1L264Tβ3γ2L receptors; 2 mM) is on record?
The value was “about 40%”.

Which results are given for `CC(=O)[C@H]1CC[C@H]2[C@@H]3CC4(N=N4)[C@@H]4C[C@H](O)CC[C@]4(C)[C@H]3C(=O)C[C@]12C` [6-azi-OP, 6-Azi-3α-hydroxy-5β-pregnane-11,20-dione]?
Hill coefficient nH of [3H]muscimol binding enhancement (α1β3γ2L GABAAR [4]; α1β3γ2 GABAARs): 1.6 ± 0.1; efficacy of modulation of [3H]muscimol binding (α1β3γ2L GABAAR [4]; α1β3γ2 GABAARs): 241 ± 3%; potentiation of EC5 GABA-activated chloride currents (up to) (α1β3γ2L GABAAR [6]): 8.0 ± 1.4 fold
